Source: ChEMBL document CHEMBL1129280, “3-Benzisothiazolylpiperazine derivatives as potential atypical antipsychotic agents” (J Med Chem, 1996)

Tests used:
Rattus norvegicus [1] = test: Dose (administered orally) inhibiting amphetamine-induced locomotor behavior in rats; format: functional; settings: po
[2] = target: T1, Adrenergic receptor alpha-1 (Rattus norvegicus, UniProt P15823+P23944+P43140); test: Displacement of [3H]prazosin from rat brain Alpha-1 adrenergic receptor
T1 sequence (P15823 whole entry): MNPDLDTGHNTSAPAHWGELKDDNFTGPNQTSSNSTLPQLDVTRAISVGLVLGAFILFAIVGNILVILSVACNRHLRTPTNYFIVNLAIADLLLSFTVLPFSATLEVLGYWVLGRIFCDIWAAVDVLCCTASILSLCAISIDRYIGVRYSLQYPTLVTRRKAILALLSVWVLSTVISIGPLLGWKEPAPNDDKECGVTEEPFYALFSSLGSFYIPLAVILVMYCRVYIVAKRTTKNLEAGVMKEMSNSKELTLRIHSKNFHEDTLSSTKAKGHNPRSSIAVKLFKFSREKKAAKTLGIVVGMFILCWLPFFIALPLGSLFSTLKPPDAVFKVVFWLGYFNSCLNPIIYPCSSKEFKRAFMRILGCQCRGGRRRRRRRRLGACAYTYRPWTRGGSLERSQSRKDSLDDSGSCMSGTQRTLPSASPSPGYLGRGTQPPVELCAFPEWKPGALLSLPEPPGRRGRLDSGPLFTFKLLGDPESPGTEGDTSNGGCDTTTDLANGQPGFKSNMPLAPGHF
T1 sequence (P23944 whole entry): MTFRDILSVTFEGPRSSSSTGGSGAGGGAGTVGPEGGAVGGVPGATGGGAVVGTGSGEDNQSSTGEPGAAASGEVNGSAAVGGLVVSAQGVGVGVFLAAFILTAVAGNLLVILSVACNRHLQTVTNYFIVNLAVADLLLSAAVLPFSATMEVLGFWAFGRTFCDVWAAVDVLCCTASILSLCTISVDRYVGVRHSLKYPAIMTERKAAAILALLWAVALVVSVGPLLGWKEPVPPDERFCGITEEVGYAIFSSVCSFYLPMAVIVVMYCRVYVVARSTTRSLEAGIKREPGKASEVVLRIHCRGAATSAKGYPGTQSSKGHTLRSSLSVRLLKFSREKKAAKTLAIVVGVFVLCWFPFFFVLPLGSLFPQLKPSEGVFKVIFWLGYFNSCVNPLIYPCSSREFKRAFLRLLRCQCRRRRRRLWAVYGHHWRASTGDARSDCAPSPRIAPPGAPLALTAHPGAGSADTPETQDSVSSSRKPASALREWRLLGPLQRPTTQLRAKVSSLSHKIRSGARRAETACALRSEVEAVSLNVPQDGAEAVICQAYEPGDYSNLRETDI
T1 sequence (P43140 whole entry): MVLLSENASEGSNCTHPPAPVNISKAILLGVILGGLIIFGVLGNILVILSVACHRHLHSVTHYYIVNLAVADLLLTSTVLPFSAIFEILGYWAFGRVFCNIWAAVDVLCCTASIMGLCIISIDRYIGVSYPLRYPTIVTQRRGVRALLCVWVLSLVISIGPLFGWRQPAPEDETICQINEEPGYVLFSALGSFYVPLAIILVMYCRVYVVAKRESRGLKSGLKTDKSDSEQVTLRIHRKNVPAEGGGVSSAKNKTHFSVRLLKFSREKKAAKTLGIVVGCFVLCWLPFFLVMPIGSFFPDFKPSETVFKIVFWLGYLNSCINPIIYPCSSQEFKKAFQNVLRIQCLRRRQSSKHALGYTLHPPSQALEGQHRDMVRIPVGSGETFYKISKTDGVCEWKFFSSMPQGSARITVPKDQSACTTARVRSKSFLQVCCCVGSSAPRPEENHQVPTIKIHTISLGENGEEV

Rattus norvegicus [3] = test: Dose (administered orally) inhibiting spontaneous locomotor behavior in rats; format: functional; settings: po
Procedure, shortened: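 At the start of the 12 h dark cycle, rats were dosed orally with vehicle or compound and placed at once in unfamiliar activity chambers. Horizontal locomotion recorded over 4 h.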

Rattus norvegicus [4] = test: Dose inducing catalepsy in rats after oral administration; format: functional
Procedure, shortened: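 Oral dose of compound or vehicle; rats tested 120 and 180 min later with forepaws on a horizontal bar (9 mm diameter, 10 cm high). Latency to climb down recorded, 90 s maximum, score averaged over two trials; 20 s mean immobility was the catalepsy criterion. ED20s dose extrapolated by linear regression.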

Rattus norvegicus [5] = test: Dose inhibiting conditioned avoidance response in rats after oral administration; format: functional
Procedure, shortened: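 Each test day, 30 predrug avoidance trials in the morning; in the afternoon, oral compound or vehicle, then 30 more trials starting 120 min later. Predrug and postdrug avoidances compared by repeated-measures ANOVA with Newman-Keuls test; ID50 from linear regression of dose-response data.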

Rattus norvegicus [6] = test: Dose (administered orally) inhibiting apomorphine-induced stereotypy in rats; format: functional; settings: po
Procedure, shortened: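 Rats dosed orally with vehicle or compound and observed in clear cages; apomorphine HCl 0.75 mg/kg sc given 3 h later. Stereotypy rated blind on a 0–4 scale starting 10 min after apomorphine, every 10 min, five ratings in all.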

[7] = target: T1, Adrenergic receptor alpha-1; test: Displacement of [3H]prazosin from Alpha-1 adrenergic receptor in rat brain; format: tissue-based

Compound | ED50 (Rattus norvegicus [1]) [mg/kg] | Log Ki [2] | ED50 (Rattus norvegicus [3]) [mg/kg] | ED50 (Rattus norvegicus [4]) [mg/kg] | ED50 (Rattus norvegicus [5]) [mg/kg] | ED50 (Rattus norvegicus [6]) [mg/kg] | Ki [7] [nM]
CC1(C)C(=O)Nc2ccc(CCN3CCN(c4nsc5ccccc45)CC3)cc21 | 2.3 | -8.68 | 10.7 | 17.8 | 2.6 | 10 | 2.1
CCN1C(=O)Cc2cc(CCN3CCN(c4nsc5ccccc45)CC3)ccc21 | 1.1 | -8.35 | 2.1 | 10 | 1.8 | 4.7 | 4.5
O=C1Cc2cc(CCN3CCN(c4nsc5ccccc45)CC3)c(Cl)cc2N1 [ZIPRASIDONE] | 1.5 | -7.98 | 8.9 | 12.1 | 2.6 | 2.4 | 11
O=C1Cc2cc(CCN3CCN(c4nsc5ccccc45)CC3)c(F)cc2N1 | 1 | -8.19 | 3.1 | 17.8 | 9 | 9.1 | 6.5
Oc1nc2ccc(CCN3CCN(c4nsc5ccccc45)CC3)cc2s1 | 2.7 | -8.63 | 2.7 | > 56 | 12.3 | 23.8 | 2.3
O=C1CC2(CCCC2)CC(=O)N1CCCCN1CCN(c2nsc3ccccc23)CC1 [TIOSPIRONE] | 4.8 | -8.83 | 15.5 | 20.1 | 11.7 | 18.8 | 1.5
Cc1nc2n(c(=O)c1CCN1CCC(c3noc4cc(F)ccc34)CC1)CCCC2 [RISPERIDONE] | 0.44 | – | 1.2 | 5.7 | 1.6 | 1.8 | –
O=C(CCCN1CCC(O)(c2ccc(Cl)cc2)CC1)c1ccc(F)cc1 [HALOPERIDOL] | 0.14 | – | 0.68 | 0.79 | 0.93 | 0.25 | –
O=C1Nc2ccc(CCN3CCN(c4nsc5ccccc45)CC3)cc2C12CCCC2 | 5.8 | -8.29 | – | 32 | – | 9 | 5.1
O=C1Cc2cc(CCN3CCN(c4nsc5ccccc45)CC3)ccc2N1 | 1.4 | -8.52 | 8.5 | 18.8 | 6.7 | 8.4 | 3
Oc1nc2ccc(CCN3CCN(c4nsc5ccccc45)CC3)cc2o1 | 4.2 | -8.38 | 9.8 | > 32 | 17.8 | 21.6 | 4.2
CN1CCN(C2=Nc3cc(Cl)ccc3Nc3ccccc32)CC1 [CLOZAPINE] | 12.8 | – | 8.18 | > 32 | > 17.8 | > 32 | –
